# Laboratory results taken from ChEMBL document CHEMBL4825665, “Effective degradation of EGFRL858R+T790M mutant proteins by CRBN-based PROTACs through both proteosome and autophagy/lysosome degradation systems” (Eur J Med Chem, 2021).
# Columns and labels:
# PC-9 = experiment: Antiproliferative activity against human PC-9 cells assessed as inhibition of cell growth measured after 72 hrs by CCK-8 assay; type: functional, cell-based; conditions: PC-9, 72 h
# In short: (§1)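 Cells seeded at 3000 cells/well in 96-well plates and treated with graded compound concentrations one day later for 72 h. CCK-8 was added for 1–4 h and absorbance read at 450 nm. Lung cancer lines were kept in RPMI 1640 with 10% fetal calf serum at 37 °C and 5% CO₂.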
# NCI-H1975 = experiment: Antiproliferative activity against human NCI-H1975 cells assessed as inhibition of cell growth measured after 72 hrs by CCK-8 assay; type: functional, cell-based; conditions: NCI-H1975, 72 h; in short: as §1
# BJ = experiment: Cytotoxicity against human BJ cells assessed as inhibition of cell growth measured after 72 hrs by CCK-8 assay; type: cell-based; in short: as §1
# [1] = Antiproliferative activity against human PB1 cells assessed as inhibition of cell growth measured after 72 hrs by CCK-8 assay; type: functional, cell-based; conditions: PB1, 72 h; in short: as §1
# HEK-293T = experiment: Cytotoxicity against human HEK293T cells assessed as inhibition of cell growth measured after 72 hrs by CCK-8 assay; type: cell-based; in short: as §1
# HCC827 = experiment: Antiproliferative activity against human HCC827 cells assessed as inhibition of cell growth measured after 72 hrs by CCK-8 assay; type: functional, cell-based; conditions: HCC827, 72 h; in short: as §1
# A549 = experiment: Antiproliferative activity against human A549 cells assessed as inhibition of cell growth measured after 72 hrs by CCK-8 assay; type: functional, cell-based; conditions: A549, 72 h; in short: as §1
# BaF3 = experiment: Antiproliferative activity against mouse BaF3 cells assessed as inhibition of cell growth measured after 72 hrs by CCK-8 assay; type: functional, cell-based; conditions: BaF3, 72 h; in short: as §1
Compound,IC50 (PC-9),IC50 (NCI-H1975),IC50 (BJ),IC50 [1],IC50 (HEK-293T),IC50 (HCC827),IC50 (A549),IC50 (BaF3)
C=CC(=O)Nc1cc2c(Nc3ccc(F)c(Cl)c3)ncnc2cc1OCCCN1CCN(C(=O)CNc2cccc3c2C(=O)N(C2CCC(=O)NC2=O)C3=O)CC1 (stereo not drawn),0.005 µM,0.234 µM,> 10 µM,0.19 µM,> 10 µM,–,–,–
C=CC(=O)Nc1cc2c(Nc3ccc(F)c(Cl)c3)ncnc2cc1OCCCN1CCOCC1 [CANERTINIB],0.000859 µM,0.0113 µM,5.61 µM,0.0702 µM,6 µM,0.000378 µM,7.16 µM,0.0092 µM
C=CC(=O)Nc1cc2c(Nc3ccc(F)c(Cl)c3)ncnc2cc1OCCCN1CCN(C(=O)CCCCNc2cccc3c2C(=O)N(C2CCC(=O)NC2=O)C3=O)CC1 (stereo not drawn),0.000452 µM,0.0354 µM,> 10 µM,0.122 µM,> 10 µM,–,–,–
C=CC(=O)Nc1cc2c(Nc3ccc(F)c(Cl)c3)ncnc2cc1OCCCN1CCN(C(=O)CCCNc2cccc3c2C(=O)N(C2CCC(=O)NC2=O)C3=O)CC1 (stereo not drawn),0.00138 µM,0.209 µM,> 10 µM,0.145 µM,14.7 µM,–,–,–
C=CC(=O)Nc1cc2c(Nc3ccc(F)c(Cl)c3)ncnc2cc1OCCCN1CCNCC1,0.00112 µM,0.162 µM,2.75 µM,0.0334 µM,21.8 µM,–,–,–
C=CC(=O)Nc1cc2c(Nc3ccc(F)c(Cl)c3)ncnc2cc1OCCCN1CCN(C(=O)CCNc2cccc3c2C(=O)N(C2CCC(=O)NC2=O)C3=O)CC1 (stereo not drawn),0.000977 µM,0.11 µM,> 10 µM,0.163 µM,> 10 µM,–,–,–
